According to PMC12315948 (The FASEB Journal, 2021):

Key:
[1] = system: HeLa cells; format: cell-based; conditions: 24 h treatment, 2 h 2.5 µg/mL pyolysin, MTT
How it was run: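 HeLa cells grown in DMEM with 10% FBS were seeded at 50,000 cells/mL. At 90% confluence they were treated in serum-free medium with vehicle, 100 µM test compound or 10 µM zaragozic acid, for 24 h or for indicated times. Cells were then challenged for 2 h with control medium or 2.5 µg/mL pyolysin. MTT (1 mg/mL, 2 h) was read at OD570 after DMSO lysis. Values are percentage of control; 4 independent experiments.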

[2] = system: HeLa cells; experiment: Cytotoxicity per se in HeLa cells, MTT assay, control challenge; format: cell-based
How it was run: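 HeLa cells were seeded at 50,000 cells/mL in DMEM with 10% FBS. At 90% confluence they received serum-free medium with vehicle, 100 µM test compound or zaragozic acid for 24 h. They were then given a 2 h control-medium challenge without toxin. Viability was measured by MTT (1 mg/mL, 2 h; DMSO lysis; OD570) as percentage of control. Each point is one independent passage (n = 12).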

[3] = system: A549 cells; experiment: Cytoprotection of A549 cells against streptolysin O; format: cell-based, human; conditions: 24 h: 100 µM MPEX098 or 10 µM zaragozic acid; 2 h challenge
How it was run: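 A549 cells were grown in RPMI1640 with 5% FBS, 1% antibiotic-antimycotic and 1% glutamine, then seeded at 50,000 cells/mL. At 90% confluence they were given serum-free medium with vehicle or treatment for 24 h, then challenged 2 h with graded streptolysin O. Viability was read by MTT (1 mg/mL, 2 h, DMSO lysis, OD570). LDH in supernatants was read by the INT/PMS lactate assay at OD450, initially and after 30 min at 37°C, against NADH standards.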

[4] = system: squalene synthase; conditions: squalene synthase cell free assay; cited from earlier work

SMILES | cytoprotection against pyolysin by isoprenoid treatment [1] | cytotoxic concentration per se [2] [µM] | cell toxicity per se ([2]; MTT assay, control challenge, 100 µM MPEX098 or 10 µM zaragozic acid, 24 h, n = 12) [%] | protection of A549 cells against streptolysin O [3] | IC50 [4] [nM]
CC(C)=CCC/C(C)=C/CC/C(C)=C/CO[P@@](=O)(O)OP(=O)(O)O (stereo in doubt) [farnesyl diphosphate] | but not farnesyl diphosphate (P = .12) increased cytoprotection |  |  |  | 
C=C(CC[C@]12O[C@H](C(=O)O)[C@@](O)(C(=O)O)[C@](C(=O)O)(O1)[C@H](OC(=O)/C=C/[C@@H](C)C[C@@H](C)CC)[C@H]2O)[C@@H](OC(C)=O)[C@H](C)Cc1ccccc1 [Zaragozic acid, zaragozic acid] |  | […] | 13 ± 3 | protected A549 cells against a range of concentrations of streptolysin O | […]
CC(C)=CCC/C(C)=C/CC/C(C)=C/CC/C(C)=C/COP(=O)(O)OP(=O)(O)O [geranylgeranyl diphosphate] | increased cytoprotection against pyolysin |  |  |  | 
